Results gathered from unrelated publications.
Compare with care: the assays were run in different laboratories.
EP300: Histone acetyltransferase p300 (EP300, Homo sapiens, UniProt Q09472)
KMT5A: N-lysine methyltransferase KMT5A (KMT5A, Homo sapiens, UniProt Q9NQR1)
ABL1 H396P: Tyrosine-protein kinase ABL1 (ABL1, Homo sapiens, UniProt P00519, H396P)

Compound | target | assay | conditions | quantity | result
C[S+]([O-])c1ccc(-c2nc(-c3ccncc3)c(-c3ccc(F)cc3)[nH]2)cc1 (stereo not shown) | EP300 | thermal stability, DSF | 10 µM | ΔTm | 0.35 °C
Nc1ncnc2c1ncn2[C@@H]1O[C@H](CSCC[C@H](N)C(=O)O)[C@@H](O)[C@H]1O | Protein arginine N-methyltransferase 6 (PRMT6, Homo sapiens, UniProt Q96LA8) | thermal stability, DSF | 100 µM | ΔTm | 8.4 °C
O=c1c(O)cccc2cc(O)c(O)c(O)c12 | KMT5A | cell-free assay | 10 µM | inhibition | 7%
COc1cc(-c2cc(-c3ccc(N4CCNCC4)cc3)cnc2N)cc(OC)c1OC | ABL1 H396P | enzyme activity, inhibitor | 1 µM | inhibition | 96%
Cc1cnc(Nc2ccc(OCCN3CCCC3)cc2)nc1Nc1cccc(S(=O)(=O)NC(C)(C)C)c1 | EP300 | thermal stability, DSF | 10 µM | ΔTm | 2.76 °C
Cc1cc(O)c(C=O)c2c1C(=O)Oc1c(C)c(O)c3c(c1O2)C(O)OC3=O (stereo not shown) | KMT5A | cell-free assay | 10 µM | inhibition | -14%
O=C(c1ccc(F)cc1)N(Cc1ccccc1)C1CCCCC1 | Delta-type opioid receptor (OPRD1, Homo sapiens, UniProt P41143) | ligand displacement | 10 µM | inhibition | 0%
Cc1cc(NC(=O)c2cccc3cc(-c4cccc5[nH]nc(N)c45)ccc23)ccc1F | ABL1 H396P | enzyme activity, inhibitor | 0.1 µM | activity vs control | 97%
Cc1ccc(Nc2nccc(N(C)c3ccc4c(C)n(C)nc4c3)n2)cc1S(N)(=O)=O | cAMP-dependent protein kinase catalytic subunit alpha (PRKACA, Bos taurus, UniProt P00517) | enzyme activity, inhibitor | 10 µM | inhibition | -19%
Cc1ccc(C(=O)Nc2ccc(CN3CCN(C)CC3)c(C(F)(F)F)c2)cc1C#Cc1cnc2cccnn12 | Serine/threonine-protein kinase Nek10 (NEK10, Homo sapiens, UniProt Q6ZWH5) | enzyme activity, inhibitor | 23.5 nM | remaining activity | 100%
Nc1ncnc2occ(-c3ccc(NC(=O)Nc4cc(C(F)(F)F)ccc4F)cc3)c12 | Tyrosine-protein kinase ABL1, phosphorylated (ABL1, Homo sapiens, UniProt P00519, F317L) | cell-free assay, inhibitor | 20 µM | remaining signal | 9.2%
CN(C)C1CCN(CC#Cc2nn(C3CCCC3)c3nc(NCc4ccccc4)ncc23)C1 (stereo not shown) | Tyrosine-protein kinase ITK/TSK (ITK, Homo sapiens, UniProt Q08881) | enzyme activity, inhibitor, FRET | 1 µM | inhibition | 5%
Oc1cccc(Nc2nc(-c3ccc(F)cc3F)cs2)c1 | Cholecystokinin receptor type A (CCKAR, Homo sapiens, UniProt P32238) | cell-free assay | 10 µM | inhibition | 76%
